In ChEMBL document CHEMBL5131498, “Synthesis and biological evaluation of orally active prodrugs and analogs of para-aminosalicylic acid (PAS)” (Eur J Med Chem, 2022) one finds MIC90 data, which are given here for four compounds.

Format in all cases: functional
Assay [1] concerns Mycobacterium tuberculosis. As to the kind of experiment: Antimycobacterial activity against PAS resistant Mycobacterium tuberculosis H37Rv harboring R49W mutant assessed as inhibition of bacterial growth measured after 2 weeks by microbroth dilution method. An outline of the steps:
(§1)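 Diluted 1000-fold into 96-well plates with 2-fold serial compound dilutions and incubated at 37 °C for 2 weeks. Growth scored by mirror at 1 and 2 weeks. MIC is the lowest concentration completely inhibiting growth; tested in duplicate. DMSO, isoniazid and linezolid served as controls.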
(In general: Dilution methods test growth across graded concentrations, often in twofold steps.)

Assay [2] deals with Mycobacterium tuberculosis. As to the kind of experiment: Antimycobacterial activity against multidrug resistant Mycobacterium tuberculosis H37Rv assessed as inhibition of bacterial growth measured after 2 weeks by microbroth dilution method. As to conditions: 336 h. The gist of the method: as §1
Assay [3] relates to Mycobacterium tuberculosis. As to the kind of experiment: Antimycobacterial activity against extensively drug resistant Mycobacterium tuberculosis H37Rv assessed as inhibition of bacterial growth measured after 2 weeks by microbroth dilution method. As to conditions: 336 h. The gist of the method: as §1
For assay [4], the system named is Mycobacterium tuberculosis. As to the kind of experiment: Antimycobacterial activity against PAS resistant Mycobacterium tuberculosis H37Rv harboring E153A mutant assessed as inhibition of bacterial growth measured after 2 weeks by microbroth dilution method. The gist of the method: as §1
In assay [5] the test system is Mycobacterium tuberculosis. As to the kind of experiment: Antimycobacterial activity against PAS resistant Mycobacterium tuberculosis H37Rv harboring S150G mutant assessed as inhibition of bacterial growth measured after 2 weeks by microbroth dilution method. The gist of the method:
as §1

Structures are written as SMILES. Values after ≈ are worked out from the molar mass of the structure shown.

The term MIC90 denotes the lowest concentration that inhibits either 90% of growth or 90% of the strains tested, depending on the study.

In the case of `Nc1cc(O)c(C(=O)O)cc1F`, the MIC90 entry was “>=50 uM” in assay [1]; 6.3 µM (≈ 1.08 µg/mL) in assay [2]; at least 50 µM in assay [3]; “>=50 uM” in assay [4]; “>=50 uM” in assay [5].
Regarding `Nc1ccc(C(=O)O)c(O)c1` [AMINOSALICYLIC ACID], the MIC90 was 12.5 µM (≈ 1.91 µg/mL) in assay [1]; 0.2 µM (≈ 0.0306 µg/mL) in assay [2]; at least 50 µM in assay [3]; 12.5 µM (≈ 1.91 µg/mL) in assay [4]; 12.5 µM (≈ 1.91 µg/mL) in assay [5].
Regarding `NNC(=O)c1ccncc1` [ISONIAZID], the MIC90 in assay [1] stood at 0.3 µM (≈ 0.0411 µg/mL); in assay [2], 0.4 µM (≈ 0.0549 µg/mL); in assay [3] it was 6.3 µM (≈ 0.864 µg/mL); in assay [4], 0.3 µM (≈ 0.0411 µg/mL); in assay [5], 0.3 µM (≈ 0.0411 µg/mL).
As to `CC(=O)NC[C@H]1CN(c2ccc(N3CCOCC3)c(F)c2)C(=O)O1` [LINEZOLID], the MIC90 turned out to be 1.9 µM (≈ 0.641 µg/mL) in assay [1]; 0.8 µM (≈ 0.27 µg/mL) in assay [2]; 0.9 µM (≈ 0.304 µg/mL) in assay [3]; 1.9 µM (≈ 0.641 µg/mL) in assay [4]; 1.9 µM (≈ 0.641 µg/mL) in assay [5].
